Measurements reported in ChEMBL document CHEMBL4049426, “Identification of the Clinical Candidate (R)-(1-(4-Fluorophenyl)-6-((1-methyl-1H-pyrazol-4-yl)sulfonyl)-4,4a,5,6,7,8-hexahydro-1H-pyrazolo[3,4-g]isoquinolin-4a-yl)(4-(trifluoromethyl)pyridin-2-yl)methanone (CORT125134): A Selective Glucocorticoid Receptor (GR) Antagonist” (J Med Chem, 2017).
pIC50, pKi: −log10 of the molar value. Active and inactive are the calls of the source. The rule behind the calls is not given here.

Tests used:
[1] = target: T1, Glucocorticoid receptor (Rattus norvegicus) (UniProt P06536); test: (§1) Antagonist activity at rat glucocorticoid receptor in primary hepatocytes assessed as dexamethasone-induced tyrosine amino transferase activity preincubated for 30 mins followed by dexamethasone addition measured after 20 hrs; assay type: cell-based
T1 sequence (whole entry): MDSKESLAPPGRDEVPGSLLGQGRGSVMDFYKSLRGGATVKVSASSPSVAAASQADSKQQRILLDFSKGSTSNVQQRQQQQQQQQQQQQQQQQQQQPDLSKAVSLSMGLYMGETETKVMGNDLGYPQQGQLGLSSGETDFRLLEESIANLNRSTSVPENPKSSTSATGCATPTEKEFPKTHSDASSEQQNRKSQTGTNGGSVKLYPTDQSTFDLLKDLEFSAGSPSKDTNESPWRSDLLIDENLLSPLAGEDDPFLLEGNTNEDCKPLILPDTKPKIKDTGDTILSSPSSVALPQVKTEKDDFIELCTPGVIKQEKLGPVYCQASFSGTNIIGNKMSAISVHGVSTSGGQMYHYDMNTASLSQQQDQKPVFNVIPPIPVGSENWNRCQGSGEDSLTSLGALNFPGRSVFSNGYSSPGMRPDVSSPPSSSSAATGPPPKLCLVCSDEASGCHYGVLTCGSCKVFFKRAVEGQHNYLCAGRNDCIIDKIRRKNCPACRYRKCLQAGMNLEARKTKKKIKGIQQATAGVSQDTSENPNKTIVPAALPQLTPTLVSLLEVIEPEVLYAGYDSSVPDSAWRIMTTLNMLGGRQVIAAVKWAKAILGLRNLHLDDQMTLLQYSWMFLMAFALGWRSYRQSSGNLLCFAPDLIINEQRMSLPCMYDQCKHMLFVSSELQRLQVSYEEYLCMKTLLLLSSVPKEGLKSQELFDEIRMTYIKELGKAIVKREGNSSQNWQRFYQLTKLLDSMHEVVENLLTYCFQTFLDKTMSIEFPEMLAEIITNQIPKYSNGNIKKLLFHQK

Glucocorticoid receptor [2] = target: T2, Glucocorticoid receptor (Rattus norvegicus, UniProt P06536); test: as §1; assay type: cell-based
T2 sequence (P06536 whole entry): T1 sequence (whole entry)

[3] = target: T3, Glucocorticoid receptor (Homo sapiens) (UniProt P04150); test: Agonist activity at glucocorticoid receptor in human HepG2 cells assessed as induction of tyrosine amino transferase activity measured after 20 hrs; assay type: cell-based; conditions: in the assay text read “primary hepatocytes” for “HepG2 cells”
T3 sequence (whole entry): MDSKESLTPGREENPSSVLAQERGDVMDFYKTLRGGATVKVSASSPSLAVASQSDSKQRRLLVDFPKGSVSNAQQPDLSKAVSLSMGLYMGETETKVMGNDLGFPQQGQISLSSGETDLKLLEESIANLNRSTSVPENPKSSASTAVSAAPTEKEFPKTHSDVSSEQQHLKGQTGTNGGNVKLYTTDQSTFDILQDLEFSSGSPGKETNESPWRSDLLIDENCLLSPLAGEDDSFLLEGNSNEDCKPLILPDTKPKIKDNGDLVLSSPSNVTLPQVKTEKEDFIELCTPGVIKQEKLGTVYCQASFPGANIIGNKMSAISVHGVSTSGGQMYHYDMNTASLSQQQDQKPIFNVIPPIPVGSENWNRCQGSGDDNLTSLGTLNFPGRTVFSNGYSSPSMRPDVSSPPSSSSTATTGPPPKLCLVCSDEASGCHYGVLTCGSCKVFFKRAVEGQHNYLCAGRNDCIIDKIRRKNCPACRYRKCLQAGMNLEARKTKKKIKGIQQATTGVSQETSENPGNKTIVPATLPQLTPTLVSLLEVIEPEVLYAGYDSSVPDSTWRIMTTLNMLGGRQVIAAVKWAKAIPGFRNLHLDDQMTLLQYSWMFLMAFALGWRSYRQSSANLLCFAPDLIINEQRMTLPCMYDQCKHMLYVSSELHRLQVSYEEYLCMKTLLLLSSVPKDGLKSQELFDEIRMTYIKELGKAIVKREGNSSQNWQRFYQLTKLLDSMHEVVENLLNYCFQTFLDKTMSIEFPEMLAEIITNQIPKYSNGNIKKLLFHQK
In short: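 HepG2 cells in charcoal-stripped FBS RPMI, 25,000 cells/well, 24 h; assay media with 10 µM forskolin. 30 min pre-incubation in 0.1% DMSO, then compound (8-point half-log, 10 µM to 0.003 µM final) for 20 h at 37°C. TAT in lysate with tyrosine, alpha-ketoglutarate and pyridoxal phosphate, 2 h at 37°C, KOH stop, A340. EC50 from 4-parameter fit of % activation of basal TAT.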

[4] = target: T1, Glucocorticoid receptor (Rattus norvegicus); test: Partial agonist activity at rat glucocorticoid receptor in primary hepatocytes assessed as induction of tyrosine amino transferase activity at 10 uM measured after 20 hrs; assay type: cell-based
Rattus norvegicus = test: In vivo antagonist activity at glucocorticoid receptor in Sprague-Dawley rat cortisone model of exogenous Cushing's syndrome assessed as inhibition of plasma insulin levels at 7.5 mg/kg, po bid via gavage for 6 days pretreated for 12 hrs followed by cortisone 21-acetate treatment measured 24 hrs after last cortisone 21-acetate treatment; assay type: functional, organism-based
In short: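 Male Sprague Dawley rats (200-250 g) got vehicle daily for a 3-day baseline, then groups of eight were dosed. Test agent was suspended in DMSO:Tween 80:0.5% HPMC (10:0.1:89.9) and given by oral gavage twice daily for 6 days. Cortisone 21-acetate was given at 30 mg/kg s.c. once daily in 1% methylcellulose. Tail-vein blood was taken 24 h after the last cortisone dose (12 h after the last test dose). Glucose was read with a clinical reagent and insulin by rat ELISA.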

Cytochrome P450 2D6 = Cytochrome P450 2D6 (Homo sapiens, UniProt P10635); test: Inhibition of CYP2D6 (unknown origin); assay type: ADME
Cytochrome P450 2D6, sequence (P10635 whole entry): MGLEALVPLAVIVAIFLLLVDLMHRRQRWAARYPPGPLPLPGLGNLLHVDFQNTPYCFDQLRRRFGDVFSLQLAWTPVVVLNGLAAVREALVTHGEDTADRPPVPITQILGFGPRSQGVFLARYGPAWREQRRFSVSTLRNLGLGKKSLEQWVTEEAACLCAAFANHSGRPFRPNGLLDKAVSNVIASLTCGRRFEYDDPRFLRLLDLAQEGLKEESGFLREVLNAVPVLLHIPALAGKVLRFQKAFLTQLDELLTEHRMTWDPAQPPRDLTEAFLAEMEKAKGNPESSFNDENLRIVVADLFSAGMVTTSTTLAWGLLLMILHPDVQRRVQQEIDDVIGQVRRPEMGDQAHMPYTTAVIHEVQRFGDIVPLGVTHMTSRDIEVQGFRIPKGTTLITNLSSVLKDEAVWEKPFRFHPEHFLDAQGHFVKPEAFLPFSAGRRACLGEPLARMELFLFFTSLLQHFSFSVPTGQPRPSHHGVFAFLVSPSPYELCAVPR

Cytochrome P450 2B6 = target: T4, Cytochrome P450 2B6 (Homo sapiens, UniProt P20813); test: Time-dependent inhibition of CYP2B6 (unknown origin); assay type: ADME
T4 sequence (P20813 whole entry): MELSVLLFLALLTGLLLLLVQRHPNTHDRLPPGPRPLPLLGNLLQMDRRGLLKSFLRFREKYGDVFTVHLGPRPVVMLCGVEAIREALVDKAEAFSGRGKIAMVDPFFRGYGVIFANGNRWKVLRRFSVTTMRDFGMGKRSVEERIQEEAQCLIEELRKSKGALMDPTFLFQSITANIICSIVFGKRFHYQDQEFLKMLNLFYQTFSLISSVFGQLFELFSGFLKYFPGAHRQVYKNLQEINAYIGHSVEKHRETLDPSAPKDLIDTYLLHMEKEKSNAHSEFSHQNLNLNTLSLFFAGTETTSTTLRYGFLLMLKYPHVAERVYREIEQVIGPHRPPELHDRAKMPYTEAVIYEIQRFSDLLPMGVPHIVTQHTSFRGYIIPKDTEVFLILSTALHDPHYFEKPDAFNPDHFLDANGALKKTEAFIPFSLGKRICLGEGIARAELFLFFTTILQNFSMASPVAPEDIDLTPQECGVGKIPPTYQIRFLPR

[5] = target: T3, Glucocorticoid receptor (Homo sapiens); test: (§2) Antagonist activity at glucocorticoid receptor in human primary hepatocytes assessed as inhibition of dexamethasone-induced tyrosine amino transferase activity preincubated for 30 mins followed by dexamethasone addition measured after 20 hrs; assay type: cell-based
Glucocorticoid receptor [6] = target: T5, Glucocorticoid receptor (Homo sapiens, UniProt P04150); test: as §2; assay type: cell-based
T5 sequence (P04150 whole entry): T3 sequence (whole entry)

Cn1cc(S(=O)(=O)N2CCC3=Cc4c(cnn4-c4ccc(F)cc4)C[C@]3(C(=O)c3cc(C(F)(F)F)ccn3)C2)cn1 [RELACORILANT]
Imax [1]: 54.2%
pKi (Glucocorticoid receptor [2]): 7.92
Emax [3]: 0%
Activity [4]: Active
inhibition (Rattus norvegicus): Active
pIC50 (Cytochrome P450 2D6): 5.05
TDI (Cytochrome P450 2B6): Not Active
Imax [5]: 100%
pKi (Glucocorticoid receptor [6]): 7.09
